From PubChem
UPR XBP1 act: adaptive UPR (XBP1) activation; CHO-XBP1 luciferase reporter, IRE1-XBP1 UPR activation, luminescence; percent of tunicamycin response, DMSO as zero; activation, % at 20 µM; actives 0.33% (n = 330,000);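 active = versus positive control, 20 µM dose yields 30% or more activation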;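 note: 100% = tunicamycin at 10 µg/mL and 0% = DMSO only wells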
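incubation = overnight seeding at 37 °C, 6 h compound treatment at 37 °C | assay system = CHO-XBP1 cells stably carrying IRE1-XBP1-driven luciferase reporter | input = 1000 cells per well | detection = luciferase luminescence | dosing = single point, 20 µM final compound, 1% DMSO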
A1 inh: inhibitors of the anti-apoptotic protein A1, read as caspase activation; actives 0.066% (n = 330,000); caspase activation, % (test concentration not listed); MEF A1-2A-BIM cells, Caspase-Glo 3/7 luminescence, 3 h; percent of clofoctol response, vehicle zero;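 active = over half of replicate activation scores above 10%, or exactly half above 10 with the replicate mean above 10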
CHOP inhibitor: blocks CHOP induction under ER stress; actives 3.8% (n = 220,000); CHO-K1 CHOP-promoter luciferase, tunicamycin-induced, 15-18 h; inhibition, % at 10 µM;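 active = compounds that reduced the stress-induced luciferase reporter signal by more than about 70% of percent inhibition, limit read from the data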;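 note: 0% = tunicamycin plus vehicle and 100% = wells without tunicamycin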
UPR CHOP act: apoptotic UPR (CHOP) activation | actives 0.34% (n = 330,000) | AID 449763 | activation, % at 10 µM | CHO-CHOP luciferase reporter, luminescence; percent of tunicamycin response over DMSO baseline;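 active = at 10 µM dose, activation of 40% or more, normalized to positive control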;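 note: 100% = tunicamycin at 10 µg/mL and 0% = DMSO alone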
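Assay system: CHO-CHOP cells, stable luciferase reporter of PERK-eIF2a-CHOP signalling / Buffer or medium: F12 plus 10% serum / Compound dosing: one dose, 10 µM in 0.5% DMSO / Times: 6 h compound treatment, 37 °C / Technique: luciferase luminescence / Read-out: % reporter activation, DMSO baseline versus tunicamycin full activation / Benchmarks: tunicamycin and DMSO controls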
* marks the source's active call; other numbers are inactive results. The full list was thinned out, with hits kept by preference.

`COc1cc(F)ccc1S(=O)(=O)n1c(C)nc2ccccc21` gave UPR XBP1 act -1.2, A1 inh 0.6 and UPR CHOP act 1.2.
`CS(=O)(=O)c1ncc(Cl)c(C(=O)Nc2ccc3ccccc3c2)n1` gave CHOP inhibitor 105.5*.
`CCOc1ccc(/C=N/NC(=O)COc2ccccc2-c2ccccc2)cc1` gave UPR XBP1 act -3.6, A1 inh 0.4, CHOP inhibitor 78.3* and UPR CHOP act -1.0.
Screening Cc1ccc(S(=O)(=O)ON2C(=O)c3ccccc3C2=O)c(C)c1 returned A1 inh 2.7 and CHOP inhibitor 93.6*.
C=CCn1c(-c2ccc(S(=O)(=O)N3CCOCC3)cc2)csc1=Nc1ccccc1 was read as UPR XBP1 act 3.2, A1 inh -0.5, CHOP inhibitor 71.6* and UPR CHOP act 0.7.
For COc1cc(NC(=O)C[n+]2ccc(C(=O)c3ccccc3)cc2)cc(OC)c1 the results were UPR XBP1 act -1.9, A1 inh 0.9 and UPR CHOP act 0.2.
For O=C(Cn1c(NCCO)nc2ccccc21)NCC(F)(F)F the results were UPR XBP1 act 0.0, A1 inh 0.0, CHOP inhibitor -1.8 and UPR CHOP act 1.0.
O=c1[nH]c(=O)n(Cc2ccccc2)c2nc(-c3ccco3)cc(C(F)(F)F)c12 was read as UPR XBP1 act 10.5, A1 inh -0.5, CHOP inhibitor 70.9* and UPR CHOP act -3.1.
For O=[N+]([O-])c1nn(-c2ccc3c(c2)OCCO3)n(O)c1=NC1CCCCC1 the results were UPR XBP1 act -0.8, A1 inh 0.3, CHOP inhibitor 86.9* and UPR CHOP act 3.7.
`C=CCn1c(SCC(=O)Nc2cccnc2Cl)nnc1-c1ccccc1F` gave UPR XBP1 act 1.4, A1 inh 0.6, CHOP inhibitor 22.0 and UPR CHOP act 1.2.
N#CC(Sc1ccccn1)c1ccc(Cl)cc1Cl (stereo not drawn) was read as UPR XBP1 act -0.2, A1 inh 0.3, CHOP inhibitor 73.5* and UPR CHOP act -1.3.
Screening Cc1ccc(-c2cc(C(F)F)nc(NCC3CCCO3)n2)cc1 (stereo not drawn) returned UPR XBP1 act 10.7, A1 inh -0.3, CHOP inhibitor 85.7* and UPR CHOP act 1.0.
For Cc1ccc2c(c1)sc1nc(=O)n(-c3ccc(Cl)cc3)c(=O)n12 the results were UPR XBP1 act 8.5, A1 inh 0.1, CHOP inhibitor 79.5* and UPR CHOP act 3.4.
Screening O=C(/C=C/c1ccccc1Cl)c1ccccc(=O)c1O returned A1 inh -0.4 and CHOP inhibitor -64.0.
CCCC(=O)NC(c1cccs1)c1cc([N+](=O)[O-])c2cccnc2c1O (stereo not drawn) was read as A1 inh 0.0 and CHOP inhibitor 35.8.
`CNc1nnc(-c2cc3cc(Cl)ccc3oc2=O)s1` gave UPR XBP1 act 3.3, A1 inh -1.1, CHOP inhibitor 77.8* and UPR CHOP act 7.1.
Screening Cc1cc(N=Cc2c(O)n(-c3ccc4c(c3)OCO4)c(=O)c3ccccc23)ccn1 returned UPR XBP1 act -0.7, A1 inh 0.5, CHOP inhibitor 93.8* and UPR CHOP act 1.1.
For O=C(Nc1ccc(O)c2c(=O)cc(-c3ccccc3Cl)oc12)c1ccc(Cl)c(Cl)c1 the results were UPR XBP1 act 16.3, A1 inh -0.3, CHOP inhibitor 94.3* and UPR CHOP act 7.9.
For COC(=O)c1nn(-c2ccc(OC)cc2)c(=O)cc1O the results were UPR XBP1 act -3.2, A1 inh 1.4, CHOP inhibitor -14.2 and UPR CHOP act 0.5.
`C=CCn1c(COc2ccc(F)cc2)nnc1SCC(=O)N1CC(=O)Nc2ccccc21` gave UPR XBP1 act -1.5, A1 inh -0.7, CHOP inhibitor 7.1 and UPR CHOP act 0.3.
COC(=O)[C@H](C)NC(=O)Nc1cccc(C)c1 was read as UPR XBP1 act -2.5, A1 inh 0.2, CHOP inhibitor 28.9 and UPR CHOP act 1.4.
For CCOc1cc(N2CCOCC2)c(OCC)cc1NC(=O)CSc1nnc(N)s1 the results were UPR XBP1 act -2.9, A1 inh 0.8 and UPR CHOP act 0.4.
